Experiments:
[1] = Toxicity in ICR mouse assessed as death at 200 mg equiv/kg parent drug administered via oral gavage relative to control; settings: in vivo
Method in brief: (§1)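 Male and female ICR mice (20 ± 2 g), fasted overnight, dosed by gavage in 10% DMSO, 20% Solutol HS-15, 70% saline (n = 10/group for diastereoisomeric mixtures, n = 6/group for single diastereoisomers). Mice were placed on their backs until righting stopped. Read-outs were onset of LORR, anesthetic duration, percent with LORR and percent mortality per group.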

[2] = tested on: Mus musculus; test: Anesthetic activity in ICR mouse assessed as anesthetic duration time at 200 mg equiv/kg parent drug administered via oral gavage; assay type: functional; method in brief: as §1
[3] = tested on: Mus musculus; test: Anesthetic activity in ICR mouse assessed as loss of righting reflex at 200 mg equiv/kg parent drug administered via oral gavage relative to control; assay type: functional; method in brief: as §1
[4] = tested on: Mus musculus; test: Anesthetic activity in ICR mouse assessed as onset time for loss of righting reflex at 200 mg equiv/kg parent drug administered via oral gavage; assay type: functional; method in brief: as §1
[5] = tested on: Mus musculus; test: Anesthetic activity in ICR mouse assessed as anesthetic duration time at 100 mg equiv/kg parent drug administered via oral gavage; assay type: functional; method in brief: as §1
[6] = Toxicity in ICR mouse assessed as death at 100 mg equiv/kg parent drug administered via oral gavage relative to control; settings: in vivo; method in brief: as §1
[7] = tested on: Mus musculus; test: Anesthetic activity in ICR mouse assessed as onset time for loss of righting reflex at 100 mg equiv/kg parent drug administered via oral gavage; assay type: functional; method in brief: as §1
[8] = tested on: Mus musculus; test: Anesthetic activity in ICR mouse assessed as loss of righting reflex at 100 mg equiv/kg parent drug administered via oral gavage relative to control; assay type: functional; method in brief: as §1
[9] = Half life in Beagle dog at 10 mg/kg, po by LC-MS/MS analysis; assay type: ADME, organism-based, Canis lupus familiaris; settings: in vivo
Method in brief: (§2)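 Beagle dogs (n=3/group) received a single i.v. bolus of parent drug, then after a one-week washout received the prodrug i.g. in 5% DMSO, 5% Solutol HS-15 (30%, w/v), 90% saline. Heparinized blood was taken to 24 h, and plasma was obtained at 2–8 °C and stored at -80 °C. Parent drug was measured by LC-MS/MS and analysed non-compartmentally. Oral bioavailability was oral versus i.v. exposure to the active compound.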

[10] = AUC (0 to t) in Beagle dog at 10 mg/kg, po by LC-MS/MS analysis; assay type: ADME, organism-based, Canis lupus familiaris; settings: in vivo
[11] = Cmax in Beagle dog at 2 mg/kg, iv administered as single bolus dose by LC-MS/MS analysis; assay type: ADME, organism-based, Canis lupus familiaris; parameters: dose 2 mg/kg, route intravenous; settings: in vivo; method in brief: as §2
[12] = Half life in Beagle dog at 2 mg/kg, iv administered as single bolus dose by LC-MS/MS analysis; assay type: ADME, organism-based, Canis lupus familiaris; settings: in vivo; method in brief: as §2
[13] = AUC (0 to t) in Beagle dog at 2 mg/kg, iv administered as single bolus dose by LC-MS/MS analysis; assay type: ADME, organism-based, Canis lupus familiaris; settings: in vivo
[14] = Cmax in Beagle dog at 10 mg/kg, po by LC-MS/MS analysis; assay type: ADME, organism-based, Canis lupus familiaris; parameters: dose 10 mg/kg, route oral; settings: in vivo; method in brief: as §2
[15] = Oral bioavailability in Beagle dog at 10 mg/kg by LC-MS/MS analysis; assay type: ADME, organism-based, Canis lupus familiaris; settings: in vivo; method in brief: as §2
[16] = tested on: Mus musculus; test: Sleep promoting activity in po dosed ICR mouse assessed as increase in pentobarbital induced sleep time administered 5 mins before pentobarbital injection; assay type: functional, organism-based
Method in brief: (§3)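 Fasted male and female ICR mice (n=10/group) received vehicle or 55, 65 or 75 mg/kg orally in 10% DMSO, 20% Solutol HS-15 (30%, w/v), 70% saline, 5 min before pentobarbital 40 mg/kg i.p. Sleep duration ran from falling asleep to recovery of the righting reflex. Data are mean ± SEM versus vehicle.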

[17] = tested on: Mus musculus; test: Sleep promoting activity in ICR mouse assessed as pentobarbital induced sleep time at 65 mg/kg, po administered 5 mins before pentobarbital injection (reference value: 33 +/- 20 min); assay type: functional; method in brief: as §3
[18] = tested on: Mus musculus; test: Sleep promoting activity in ICR mouse assessed as pentobarbital induced sleep time at 75 mg/kg, po administered 5 mins before pentobarbital injection (reference value: 33 +/- 20 min); assay type: functional; method in brief: as §3
[19] = Cmax in Beagle dog at 1 mg/kg, iv administered as single bolus dose by LC-MS/MS analysis; assay type: ADME, organism-based, Canis lupus familiaris; parameters: dose 1 mg/kg, route intravenous; settings: in vivo; method in brief: as §2
[20] = AUC (0 to t) in Beagle dog at 1 mg/kg, iv administered as single bolus dose by LC-MS/MS analysis; assay type: ADME, organism-based, Canis lupus familiaris; settings: in vivo
[21] = Half life in Beagle dog at 1 mg/kg, iv administered as single bolus dose by LC-MS/MS analysis; assay type: ADME, organism-based, Canis lupus familiaris; settings: in vivo; method in brief: as §2
[22] = in vivo; settings: Beagle, dog, po, 6.9 mg/kg
[23] = in vivo; settings: Beagle, dog, iv, 3 mg/kg
[24] = in vivo; settings: Beagle, dog, po, 6.9 mg/kg; remark: listed apart in the source
[25] = Half life in Beagle dog at 6.9 mg/kg, po by LC-MS/MS analysis; settings: in vivo
[26] = Half life in Beagle dog at 3 mg/kg, iv administered as single bolus dose by LC-MS/MS analysis; settings: in vivo
[27] = in vivo; settings: Beagle, dog, po, 6.9 mg/kg; remark: listed apart in the source
[28] = in vivo; settings: Beagle, dog, iv, 3 mg/kg; remark: listed apart in the source
[29] = Cmax in Beagle dog at 0.2 mg/kg, iv administered as single bolus dose by LC-MS/MS analysis; assay type: ADME, organism-based, Canis lupus familiaris; parameters: dose 0.2 mg/kg, route intravenous; settings: in vivo
Method in brief: (§4)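 Beagle dogs (n=3/group) received the parent drug as an intravenous bolus. Heparinized blood was drawn pre-dose and at 2, 5, 10, 20 and 30 min and 1, 2, 4, 6, 8, 10, 12 and 24 h. Plasma was separated by centrifugation at 2–8 °C and stored at -80 °C. Parent drug was measured by LC-MS/MS, and parameters were derived by non-compartmental analysis.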

[30] = AUC (0 to t) in Beagle dog at 0.2 mg/kg, iv administered as single bolus dose by LC-MS/MS analysis; assay type: ADME, organism-based, Canis lupus familiaris; settings: in vivo
[31] = Half life in Beagle dog at 0.2 mg/kg, iv administered as single bolus dose by LC-MS/MS analysis; assay type: ADME, organism-based, Canis lupus familiaris; settings: in vivo; method in brief: as §4

| Compound | mortality [1] [%] | Time [2] [min] | Activity [3] [%] | Time [4] [min] | also measured |
| --- | --- | --- | --- | --- | --- |
| CCOC(=O)[C@H](C)N[P@@](=O)(COC)Oc1c(C(C)C)cccc1C(C)C | 0 | 47.24 | 33 | 9.68 | – |
| CCOC(=O)C(C)(C)NP(=O)(COC)Oc1c(C(C)C)cccc1C(C)C (stereo unspecified) | 20 | 115.9 | 100 | 6.74 | – |
| CCOC(=O)[C@H](C)N[P@](=O)(COC)Oc1c(C(C)C)cccc1[C@H](C)C1CC1 | – | – | – | – | Time [5]: 107.68 min; mortality [6]: 0%; Time [7]: 3.98 min; Activity [8]: 100% |
| CC(C)c1cccc([C@H](C)C2CC2)c1O [CIPEPOFOL] | – | – | – | – | half-life [9]: 26.4 min; AUC(0-t) [10]: 162 ng·h/mL; Cmax [11]: 1610 ng/mL; half-life [12]: 12 min; AUC(0-t) [13]: 417 ng·h/mL; Cmax [14]: 233 ng/mL; bioavailability [15]: 7.7% |
| CCOC(=O)[C@H](C)N[P@](=O)(COC)Oc1c(C(C)C)cccc1C(C)C | 0 | 40.1 | 100 | 4.38 | Activity [16]: Dose-dependent effect; Time [17]: 69 min; Time [18]: 82 min |
| C=CCN1CC[C@]23c4c5ccc(O)c4O[C@H]2C(=O)CC[C@@]3(O)[C@H]1C5 [NALOXONE] | – | – | – | – | half-life [9]: 539 min; AUC(0-t) [10]: 117 ng·h/mL; Cmax [14]: 43 ng/mL; bioavailability [15]: 9.6%; Cmax [19]: 196 ng/mL; AUC(0-t) [20]: 122 ng·h/mL; half-life [21]: 22.8 min |
| CCOC(=O)[C@@H](C)NP(=O)(COC)Oc1c(C(C)C)cccc1C(C)C (stereo partly specified) | 10 | 44.8 | 100 | 9.48 | – |
| CCOC(=O)[C@H](C)NP(=O)(CO)Oc1c(C(C)C)cccc1C(C)C (stereo partly specified) | 10 | 19.19 | 40 | 6.91 | – |
| CCOC(=O)[C@H](C)NP(=O)(COC)Oc1c(C(C)C)cccc1C(C)C (stereo partly specified) | 10 | 60.31 | 100 | 4.5 | – |
| CCOC(=O)CNP(=O)(COC)Oc1c(C(C)C)cccc1C(C)C (stereo unspecified) | 0 | 32.48 | 70 | 14.37 | – |
| COCP(=O)(N[C@@H](C)C(=O)OC(C)C)Oc1c(C(C)C)cccc1C(C)C (stereo partly specified) | 0 | 59.38 | 40 | 12.7 | – |
| CCc1c2c(nc3ccc(O)cc13)-c1cc3c(c(=O)n1C2)COC(=O)[C@]3(O)CC [7-ETHYL-10-HYDROXYCAMPTOTHECIN] | – | – | – | – | Cmax [11]: 983 ng/mL; half-life [12]: 160 min; AUC(0-t) [13]: 410 ng·h/mL |
| CCOC(=O)[C@H](C)NP(=O)(COC)Oc1c(C(C)C)cccc1[C@H](C)C1CC1 (stereo partly specified) | – | – | – | – | Time [5]: 74.44 min; mortality [6]: 50%; Time [7]: 4.49 min; Activity [8]: 100% |
| CC(C)c1cccc(C(C)C)c1O [PROPOFOL] | – | – | – | – | AUC(0-t) [22]: 102 ng·h/mL; Cmax [23]: 2050 ng/mL; Cmax [24]: 97 ng/mL; half-life [25]: 38.4 min; half-life [26]: 12 min; bioavailability [27]: 7.3%; AUC(0-t) [28]: 616 ng·h/mL |
| COCP(=O)(N[C@@H](C)C(=O)OCc1ccccc1)Oc1c(C(C)C)cccc1C(C)C (stereo partly specified) | 10 | 94.61 | 50 | 9.34 | – |
| CCOC(=O)[C@H](C)NP(=O)(CN1CCOCC1)Oc1c(C(C)C)cccc1C(C)C (stereo partly specified) | 10 | 16.18 | 60 | 7.65 | – |
| CCOC(=O)[C@H](C)N[P@@](=O)(COC)Oc1c(C(C)C)cccc1[C@H](C)C1CC1 | – | – | – | – | Time [5]: 85.23 min; mortality [6]: 17%; Time [7]: 4.35 min; Activity [8]: 100% |
| C[C@]12CC[C@@H]3c4ccc(O)cc4CC[C@H]3[C@@H]1CC[C@@H]2O [ESTRADIOL] | – | – | – | – | Cmax [29]: 76 ng/mL; AUC(0-t) [30]: 28 ng·h/mL; half-life [31]: 16.2 min |
| COCP(=O)(N[C@@H](C)C(=O)OCC(C)C)Oc1c(C(C)C)cccc1C(C)C (stereo partly specified) | 10 | 24.47 | 100 | 8.36 | – |

— ChEMBL document CHEMBL4017539, “Oral Delivery of Propofol with Methoxymethylphosphonic Acid as the Delivery Vehicle” (J Med Chem, 2017)
